From PMC6300982 (Chemosphere, 2015)

Assays:
Assay type in all cases: biochemical
UGT1A3 [1] = biological target: T1, UGT1A3 (Homo sapiens, UniProt P35503); assay: glucuronidation of 4-MU by recombinant enzyme, HPLC-UV
T1 sequence (P35503 29-534): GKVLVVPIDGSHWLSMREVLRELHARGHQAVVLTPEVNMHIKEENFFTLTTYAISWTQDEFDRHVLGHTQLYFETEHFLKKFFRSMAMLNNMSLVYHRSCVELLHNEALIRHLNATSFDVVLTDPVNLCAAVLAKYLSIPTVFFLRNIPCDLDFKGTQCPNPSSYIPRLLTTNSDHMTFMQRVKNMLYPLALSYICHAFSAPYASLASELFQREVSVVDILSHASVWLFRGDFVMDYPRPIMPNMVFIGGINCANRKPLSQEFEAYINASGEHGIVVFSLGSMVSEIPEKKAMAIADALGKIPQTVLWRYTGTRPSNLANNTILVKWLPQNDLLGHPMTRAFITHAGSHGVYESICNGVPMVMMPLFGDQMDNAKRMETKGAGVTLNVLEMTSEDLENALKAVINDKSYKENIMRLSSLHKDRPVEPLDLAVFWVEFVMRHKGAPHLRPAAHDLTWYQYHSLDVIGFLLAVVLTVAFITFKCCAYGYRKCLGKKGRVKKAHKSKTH

UGT1A9 = biological target: T2, UGT1A9 (Homo sapiens, UniProt O60656); assay: single-concentration; details: read-out: % inhibition at 100 μM
T2 sequence (O60656 26-530): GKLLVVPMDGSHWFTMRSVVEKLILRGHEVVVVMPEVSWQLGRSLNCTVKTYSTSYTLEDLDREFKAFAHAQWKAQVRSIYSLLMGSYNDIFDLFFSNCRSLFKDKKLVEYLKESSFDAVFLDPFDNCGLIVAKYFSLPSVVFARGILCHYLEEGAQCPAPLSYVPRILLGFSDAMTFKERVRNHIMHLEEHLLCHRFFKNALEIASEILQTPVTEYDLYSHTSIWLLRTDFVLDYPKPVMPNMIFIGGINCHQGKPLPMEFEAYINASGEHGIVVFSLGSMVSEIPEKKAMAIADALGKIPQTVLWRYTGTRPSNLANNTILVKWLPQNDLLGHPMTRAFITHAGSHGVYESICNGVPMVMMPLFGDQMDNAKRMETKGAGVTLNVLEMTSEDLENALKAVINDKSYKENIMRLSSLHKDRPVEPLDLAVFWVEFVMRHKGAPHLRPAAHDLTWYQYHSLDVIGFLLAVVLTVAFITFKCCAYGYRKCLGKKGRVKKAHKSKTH

UGT1A3 [2] = biological target: T1, UGT1A3; assay: dose-dependent inhibition of 4-MU glucuronidation, HPLC-UV; details: read-out: % inhibition at 100 μM
UGT2B7 = biological target: T3, UGT2B7 (Homo sapiens, UniProt P16662); assay: single-concentration; details: read-out: % inhibition at 100 μM
T3 sequence (P16662 24-529): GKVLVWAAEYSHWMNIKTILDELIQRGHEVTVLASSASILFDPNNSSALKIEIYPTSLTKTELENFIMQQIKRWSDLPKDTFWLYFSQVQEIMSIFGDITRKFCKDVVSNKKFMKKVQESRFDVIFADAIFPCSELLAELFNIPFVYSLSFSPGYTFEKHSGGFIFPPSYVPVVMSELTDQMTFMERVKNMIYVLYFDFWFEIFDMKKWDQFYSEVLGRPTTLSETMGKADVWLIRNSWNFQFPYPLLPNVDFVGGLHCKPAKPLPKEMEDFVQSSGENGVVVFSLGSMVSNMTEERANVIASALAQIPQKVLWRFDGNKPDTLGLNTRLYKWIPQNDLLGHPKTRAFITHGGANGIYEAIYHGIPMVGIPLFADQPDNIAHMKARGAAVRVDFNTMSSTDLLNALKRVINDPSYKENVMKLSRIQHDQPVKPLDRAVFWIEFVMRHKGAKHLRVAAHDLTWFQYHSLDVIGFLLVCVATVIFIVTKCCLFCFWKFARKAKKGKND

UGT1A3 [3] = biological target: T1, UGT1A3; assay: inhibition kinetics of 4-MU glucuronidation by recombinant enzyme
How it was run: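 Insect-cell-expressed human UGT1A3 glucuronidating 4-MU across several substrate and test compound concentrations. Buffer: 5 mM UDPGA, 5 mM MgCl2, 50 mM Tris-HCl pH 7.4. 5 min preincubation, started with UDPGA, 37 °C. 4-MUG quantified by HPLC-UV at 316 nm against internal standard. Dixon and Lineweaver–Burk plots gave inhibition type; Ki from secondary plot of Lineweaver–Burk slopes versus inhibitor concentration.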

UGT1A6 = biological target: T4, UGT1A6 (Homo sapiens, UniProt P19224); assay: single-concentration; details: read-out: % inhibition at 100 μM
T4 sequence (P19224 27-532): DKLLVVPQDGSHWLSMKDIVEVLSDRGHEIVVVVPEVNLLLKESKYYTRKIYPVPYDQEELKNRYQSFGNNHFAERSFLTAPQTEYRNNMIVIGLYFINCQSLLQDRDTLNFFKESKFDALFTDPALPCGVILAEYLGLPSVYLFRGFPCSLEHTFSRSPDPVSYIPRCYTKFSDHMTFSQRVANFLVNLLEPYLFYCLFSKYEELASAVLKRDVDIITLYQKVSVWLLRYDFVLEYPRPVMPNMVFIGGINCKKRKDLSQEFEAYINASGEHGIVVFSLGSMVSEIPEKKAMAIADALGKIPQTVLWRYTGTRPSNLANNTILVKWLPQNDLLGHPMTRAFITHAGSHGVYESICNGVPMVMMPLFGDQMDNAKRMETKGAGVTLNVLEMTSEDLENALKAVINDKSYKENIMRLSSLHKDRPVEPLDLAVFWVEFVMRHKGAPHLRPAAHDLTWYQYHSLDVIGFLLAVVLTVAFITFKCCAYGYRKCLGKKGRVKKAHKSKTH

| Compound | glucuronidation of 4-MU by recombinant enzyme, HPLC-UV (UGT1A3 [1]) | inhibition at 100 µM (UGT1A9) [%] | inhibition at 100 µM (UGT1A3 [2]) [%] | inhibition at 100 µM (UGT2B7) [%] | Ki (UGT1A3 [3]) [nM] | inhibition at 100 µM (UGT1A6) [%] |
| --- | --- | --- | --- | --- | --- | --- |
| Cc1cc(=O)oc2cc(O)ccc12 [4-MU, 4-Methylμmbelliferone] | Determination of inhibition kinetics of DPhP towards UGT1A3-catalyzed glucuronidation of 4-MU | – | – | – | – | – |
| CCCCCCCCOC(=O)c1ccccc1C(=O)OCCCCCCCC [DNOP, di-n-octyl ortho-phthalate] | – | 45.6 | 41.8 | 48.8 | – | – |
| O=C(Oc1ccccc1)c1ccccc1C(=O)Oc1ccccc1 [DPhP, diphenyl phthalate] | – | 76.4 | – | – | 890 | 49.1 |
